Screening data: PubChem BioAssay, several laboratories
A selection: hits, their analogues and other compounds. The true share with any hit is near 1.3%.
MT1-MMP act inh – blocks activation of human MT1-MMP | P50281 | HT1080 RFP-PRO-GFP cells, GFP/RFP ratio fluorescence, overnight; percent of plate control window, DMSO zero | GFP/RFP ratio change, % at 20 µM | 0.061% of 360,000 active;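 active means GFP/RFP ratio change of at least 30% with cell ATP level not reduced by more than half and red fluorescence within 50% of control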
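Assay system – RFP-PRO-GFP reporter HT1080 cells · Compound dosing – single dose of 20 µM compound, 1% DMSO final · Incubation – overnight compound exposure at 37 °C · Measure – GFP/RFP fluorescence ratio · Benchmarks – DMSO wells and RFP-L50D-GFP cells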
hiPSC survival – increases survival of single human iPS cells. survival enhancement, % at 20 µM. 0.044% of 360,000 active. hiPSC single-cell survival, ATPlite luminescence; 100% = ROCK inhibitor wells, 0% = DMSO; in the data active means survival enhancement above about 18%;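 further: cells exposed to compounds for 16 hours before the ATP read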
FAS-TE inh – blocks the thioesterase domain of human fatty acid synthase; P49327; recombinant FAS-TE, OMFH fluorogenic substrate, fluorescence endpoint; inhibition, % at 15 µM; 0.67% of 360,000 active;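 active means compounds whose normalised, plate-corrected inhibition of enzyme fluorescence in the single-dose primary screen is 50% or more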
DAGLB inhibitor – diacylglycerol lipase beta (human) inhibition; Q8NCG7; HEK293T DAGLB membrane lysate, EnzChek fluorogenic substrate; inhibition, % at 5.17 µM; 0.059% of 340,000 active; AID 504411; in the data active means inhibition above about 34%
SKN-1 block – C. elegans SKN-1 inhibition; inhibition, % at 21.8 µM; C. elegans VP596 Pgst-4::GFP/RFP ratio, acrylamide-induced, 24 h; 0.49% of 360,000 active;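 active means interference check ratio from 0.5 to 1.5 plus GFP to RFP signal ratio inhibition reaching or exceeding a fixed threshold, cut at about 30% in these data, passing the limit was not always enough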
Of the large screens only hits and unclear results are named; the others gave an inactive call.

C[C@@]12C(=O)Nc3ccccc3C(=O)N1[C@H]1c3cc(Cl)ccc3OC[C@@H]1[C@@H]2c1ccccc1	none
Cn1c(N/N=C/c2ccccc2)nc2sc3c(c2c1=O)CCC3	SKN-1 block 48
CCC(NC(=O)c1ccc([N+](=O)[O-])cc1[N+](=O)[O-])c1ccccc1 (centres undefined)	none
O=C(NCCCN1CCCCCC1)c1ccc(CS(=O)(=O)Cc2ccccc2F)o1	hiPSC survival 28
COc1ccc(NC(=O)COc2nsnc2N2CCOCC2)cc1	none
CC(C)C[C@@]12C(=O)N(c3cccc(F)c3)C(=O)N1[C@H](c1ccc(F)cc1)[C@@H]1C(=O)N(C3CCCCC3)C(=O)[C@@H]12	FAS-TE inh 82
Cc1ccccc1-c1cnc(C(O)c2ccc(-c3ccccc3)cc2)[nH]1 (centres undefined)	none (no result: DAGLB inhibitor)
CCCCCC(=O)N1C[C@@H](O)[C@H](n2cc(-c3ccc(F)cc3)nn2)C[C@@H]1c1ccccc1	none
CCCc1cc(=O)oc2c(C)c(OCc3nn[nH]n3)ccc12	none
Clc1ccccc1-c1nc(-c2ccc(Br)o2)no1	SKN-1 block 67
CSc1ccc(-c2cc(=O)c3ccccc3o2)cc1	SKN-1 block 47 (no result: MT1-MMP act inh)
Cc1ccc(-c2noc(-c3cccs3)n2)cc1	SKN-1 block 67
CCOC(=O)/C(=C(/C)N)C1CC(=O)NC1=O (centres undefined)	none
CCCOc1ccc(C(=O)NCCC(=O)NCCCC(=O)O)cc1	none
Oc1cccc(-c2nnc(-c3cccc(O)c3)nn2)c1	none
COc1cccc(Nc2nc(NCC3CCCO3)c3ccccc3n2)c1 (centres undefined)	SKN-1 block 37
Cc1ccc(N2C(=O)c3ccccc3C2=O)cc1	none
CSC[C@H]1CN(Cc2cccnc2)C(=O)[C@@H]1CC(=O)Nc1ccc(Br)cc1	none
Cc1ccc(C(=O)N(C)CC(=O)Nc2ccc(N3CCOCC3)cc2)s1	SKN-1 block 35
COc1ccc(-c2nc(-c3ccncc3)no2)cc1	none
CCOC1=C2[C@H](c3ccc(C)cc3)N(S(=O)(=O)c3ccc(C)cc3)C[C@H]2n2c(=O)n(-c3ccccc3)c(=O)n2C1	hiPSC survival 41 (no result: DAGLB inhibitor)
O=C(NCCO)c1cccc(-c2ccc3nncn3c2)c1	SKN-1 block 48 (no result: DAGLB inhibitor)
N#C/C(=C\c1ccc(-c2ccccc2)o1)C(=O)Nn1cnnc1	SKN-1 block 51
O=C(O)C1=C2C(=O)Nc3cccc(c32)C2(C1)C(=O)Nc1ccccc12 (centres undefined)	SKN-1 block 36
COc1ccc(-c2ccc3c(=O)cc(-c4ccsc4)oc3c2)cn1	SKN-1 block 47
CCN1C(=O)/C(=C/C=C2/SCCN2C)SC1=S	SKN-1 block 27
CCCC(=O)N1CCN(c2ccc(NC(=O)c3cc4ccccc4o3)cc2)CC1	SKN-1 block 48
Cc1ccc(F)c(C2C3C=CCC(c4cccc(-c5ccc(N(C)C)cc5)c4)C3C(=O)N2Cc2ccccc2)c1 (centres undefined)	SKN-1 block 44
c1csc(-c2nc(-c3ccc(-c4ccon4)s3)no2)c1	SKN-1 block 46
Cc1c(N2C(=O)/C(=C\c3ccc(N(C)C)cc3)N(C)C2=S)c(=O)n(-c2ccccc2)n1C	SKN-1 block 64
Clc1ccc(-c2cn3c(n2)-c2ccccc2C3)cc1Cl	SKN-1 block 40
Clc1ccc(OCCCCCN2CCOCC2)cc1	SKN-1 block 39
CCN(CC)S(=O)(=O)c1ccc2c(c1)c(=O)c(C(=O)NCc1ccco1)cn2C	none
COc1ccc(C(=O)Nc2cccc(OC(=O)c3ccc(C)c(C)c3)c2)cc1	SKN-1 block 42
CCCCN1C[C@H](c2ccccc2)[C@@H](CC(=O)NC)C1=O	none
O=C(CCCN1C(=O)/C(=C/c2ccccc2Cl)SC1=S)Nc1ccccn1	none
COc1ccc(C(=O)N/C(=C\c2cccc([N+](=O)[O-])c2)C(=O)Nc2cccc(C(=O)O)c2)cc1	none
COc1ccccc1NC(=O)CN1CCN(C2c3ccccc3-c3ccccc32)CC1	SKN-1 block 37
Clc1ccc(-c2cc(CSc3cccc(Cl)c3)on2)cc1	SKN-1 block 60
Cc1ccccc1NC(=O)CSC1=C(C#N)C(c2ccsc2)CC(=O)N1 (centres undefined)	SKN-1 block 38
CNC(=S)N(Cc1cccs1)Cc1cc2cc(OC)ccc2[nH]c1=O	none
O=C(COC(=O)/C=C/c1ccc(F)cc1)NC1CCCCCC1	none
Cc1cccc(C2=NN(c3ccccc3)[C@@H](C(=O)N3CCOC3=O)[C@@H]2c2ccccc2)c1	none
COc1ccc(F)cc1-c1cc(C(=O)NCc2cccc(C(F)(F)F)c2)[nH]n1	none (no result: DAGLB inhibitor)
CC1CC(C)CN(CC(O)COCc2ccccc2F)C1 (centres undefined)	none
O=S(=O)(c1cccc2cnccc12)N1CCNCC1	hiPSC survival 27
Cc1ccc(C(=O)Nc2ncc([N+](=O)[O-])s2)cc1	SKN-1 block 37
Cc1ccc(NP(=O)(c2ccc(N(C)C)cc2NC(=O)c2cccs2)N2CCOCC2)cc1 (centres undefined)	none
Cc1sc2ncnc(N3CCC(C(=O)NNC(=O)COc4cccc(C(F)(F)F)c4)CC3)c2c1C	none
c1ccc2nc(-c3nc4ccccc4o3)ccc2c1	SKN-1 block 80
Cc1ccc2c3c(cccc13)-c1ccccc1C2=O	none
CSc1ccccc1NC(=O)CN(C)CC(=O)Nc1ccccc1N1CCOCC1	none
COc1ccc(-c2cc(-c3ccc(C)cc3)n[nH]2)c(O)c1	SKN-1 block 39
CCOc1ccc2nc(NC(=O)c3ccco3)sc2c1	SKN-1 block 35
COc1cccc(Cn2c(C(C)n3c(-c4cnccn4)nc4ccccc43)nc3ccccc32)c1 (centres undefined)	none (no result: hiPSC survival, FAS-TE inh, DAGLB inhibitor)
COCCNC(=O)C1(C)CCCN(C(=O)c2ccc3c(c2)CCO3)C1 (centres undefined)	none (no result: DAGLB inhibitor)
Cc1cc(C)cc(CSc2ccc(S(=O)(=O)N3CCCC3)cn2)c1	none
CCOC(=O)C1CCN(C(=O)c2cc3c(ccc4ccccc43)o2)CC1	none
Cc1cccc(NC(=O)c2ncn3c2C(=O)N[C@@H](C)C3)c1	none
O=C(Nc1nnc([C@H]2C[C@H](O)[C@@H](CO)O2)s1)NC1CCCCC1	none (no result: DAGLB inhibitor)
O=C(Nc1ncc([N+](=O)[O-])s1)c1ccc2c(c1)OCO2	none
C=CCn1cc(-c2cccc(Cl)c2)cc(C#N)c1=O	SKN-1 block 40
CC1(Cc2ccc(Cl)cc2)C(=O)Nc2ccc(-c3cccnc3)cc21 (centres undefined)	SKN-1 block 39 (no result: DAGLB inhibitor)
COc1ccccc1-c1noc(-c2cccs2)n1	none
